# Source: PubChem
# HTR2A ag: activates the mouse 5-HT2A serotonin receptor. CHO-K1 mHTR2A beta-arrestin complementation, luminescence; percent of 30 µM serotonin response. activation, % at 7.6 µM. 360,000 tested, 0.66% active;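 active = activation above a run cutoff, the mean activation of all tested compounds plus 3 SD, cut at about 14% in these data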;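 also: 0% = plate median of compound wells and 100% = 30 µM serotonin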
# IMP-1 inh: blocks Pseudomonas aeruginosa IMP-1 metallo-beta-lactamase. purified IMP-1, nitrocefin hydrolysis, epi-absorbance fluorescence. inhibition, % at 5.6 µM. AID 1556. 290,000 tested, 0.45% active;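 active = inhibition above the mean plus 3 SD of all compounds in the same screening run, cut at about 4.5% in these data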;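 also: 0% = IMP-1 with DMSO and 100% = DMSO wells lacking enzyme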
#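 Material – recombinant IMP-1 enzyme, purified · Amount – IMP-1 0.2 nM before substrate addition · Medium – HEPES buffer pH 7.1 with ZnSO4 and Brij 35 · Timing – 25 °C, 15 min preincubation, 25 min reaction · Measured by – plate fluorescence quenching by hydrolysis product, ex 480/em 530 nm · Read-out – percent enzyme inhibition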
# VIM-2 inhibitor: inhibitors of Pseudomonas aeruginosa VIM-2 metallo-beta-lactamase; inhibition, % at 5.6 µM; 290,000 tested, 0.89% active; purified VIM-2, nitrocefin hydrolysis, epi-absorbance fluorescence; AID 1527;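 active = inhibition above the mean of all tested compounds plus 3 SD, cutoff set per screening run, cut at about 7.5% in these data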;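 also: red hydrolysis product quenches plate fluorescence so inhibitors raise well fluorescence; 0% = enzyme with DMSO and 100% = DMSO without enzyme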
# dFosB activator: activators of mouse delta FosB homodimer; P13346; purified delta FosB, TAMRA-CDK5 oligo fluorescence polarization; percent of positive-control signal above neutral wells; activation, % at 25 µM; 340,000 tested, 0.99% active;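 active = mean activation above about 17%, with every replicate also reaching it, limit read from the data, passing the limit was not always enough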
# MOR ag counter: OPRM1 agonism in mouse HTR2A counterscreen. shares compounds with HTR2A ag. U2OS OPRM1 beta-arrestin PathHunter, luminescence; DMSO 0%, DAMGO 9.3 µM 100%. activation, % at 9.3 µM. 2,300 tested, 5.3% active. AID 624380;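 active = mean activation above the mean of DMSO-only wells plus 3 SD, cut at about 0.5% in these data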
# Target sequence (P35372 whole entry, looked up): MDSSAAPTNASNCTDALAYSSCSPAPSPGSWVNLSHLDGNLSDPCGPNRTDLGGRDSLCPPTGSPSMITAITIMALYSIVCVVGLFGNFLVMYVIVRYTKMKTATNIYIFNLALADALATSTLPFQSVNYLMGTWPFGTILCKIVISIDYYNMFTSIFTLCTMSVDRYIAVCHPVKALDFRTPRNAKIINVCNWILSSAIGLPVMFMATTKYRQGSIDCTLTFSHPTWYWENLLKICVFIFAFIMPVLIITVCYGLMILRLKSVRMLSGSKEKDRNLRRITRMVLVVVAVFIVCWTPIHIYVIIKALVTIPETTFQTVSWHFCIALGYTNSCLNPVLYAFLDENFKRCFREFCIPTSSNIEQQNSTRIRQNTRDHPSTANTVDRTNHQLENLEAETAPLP
# m5-HT2A ag conf: confirmation of mouse HTR2A serotonin receptor agonists; shares compounds with HTR2A ag; CHO-K1 PathHunter beta-arrestin recruitment, luminescence; DMSO 0%, 30 µM serotonin 100%; activation, % at 7.6 µM; 2,300 tested, 19% active; AID 624381;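 active = mean activation across triplicates above the hit threshold derived in the original primary screen, cut at about 15% in these data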
# * hit, by the source's call; / = no result shown. Shown are actives, neighbours in structure and some others; about 2.5% of the full set was active somewhere.
SMILES,HTR2A ag,IMP-1 inh,VIM-2 inhibitor,dFosB activator,MOR ag counter,m5-HT2A ag conf
NS(=O)(=O)c1cccc(NC(=O)CSc2nc3ccccc3c(=O)n2CC2CCCO2)c1 (stereo not drawn),5,/,/,-12,/,/
CC(C)c1ccc(NC2CCCN(C(=O)c3ccc4nccnc4c3)C2)cc1 (stereo not drawn),21*,-3,-3,-2,0,-3
CC(=O)c1ccc(OCC(O)CN2CCN(c3ccccn3)CC2)cc1 (stereo not drawn),37*,-1,0,/,-1,92*
CCn1cc(C(=O)Nc2ccc(OC)c(S(=O)(=O)N3CCCCC3)c2)c(=O)c2ccc(C)nc21,-1,-3,-2,0,/,/
CCOC(=O)N1CCC(NC(=O)c2ccc3c(Cl)c4c(nc3c2)CCCC4)CC1,18*,1,1,-6,-1,-3
CC(C)CN(C(=O)CSc1nncn1-c1ccccc1)c1c(N)n(CC(C)C)c(=O)[nH]c1=O,16*,-1,-4,-2,-1,0
Cc1cc(OCCN2CCN(S(=O)(=O)c3ccccc3F)CC2)ccc1C(C)C,-8,/,/,-3,/,/
FC(F)(F)Oc1ccc(Nc2nc(N3CCOCC3)nc(N3CCOCC3)n2)cc1,15*,-1,0,-10,0,-4
COc1ccc(CCN2CC(C(=O)N3CCCCCC3)CCC2=O)cc1 (stereo not drawn),6,-1,1,-1,/,/
COc1cccc(C(=O)NCCS(=O)(=O)N2CC(C)CC(C)C2)c1 (stereo not drawn),-8,/,/,-5,/,/
Cc1ccc(-n2c(N)c(C(N)=O)sc2=S)cc1,19*,3,1,-2,-1,-5
CCN(Cc1ccccc1)C(=O)Cn1cc(S(=O)(=O)NC)c(S(=O)(=O)NC)c1,16*,-3,-3,8,0,0
COc1cc(C(=O)O)ccc1O,28*,-2,-1,2,-1,-1
CSc1ccccc1OCc1cc(C(=O)N2CCC[C@H]2C(N)=O)no1,15*,-1,-3,-5,0,3
CN1CCN(CCCNC(=O)c2ccc(Cn3c(=S)[nH]c4ccc(Br)cc4c3=O)cc2)CC1,-3,-3,-2,-6,/,/
Cc1ccccc1NP1(=O)OCCCN1Cc1ccccc1Cl (stereo not drawn),-4,/,/,-10,/,/
Cc1cnc(CN(C)C(=O)C2CCC(=O)N(CCc3ccccc3)C2)[nH]1 (stereo not drawn),20*,-3,-1,-1,-1,-3
CC(C)C(=O)Nc1ccc(C(=O)NNC(=S)NC(=O)c2ccco2)cc1,15*,1,-1,-4,-1,2
O=C(COC(=O)C1CC2CCCC(C1)C2=O)NC1CCCCC1 (stereo not drawn),7,/,/,2,/,/
CC1(OC(=O)C2CCCC2)C(=O)C=C2C=C(c3ccsc3)N(C3CC3)C=C2C1=O (stereo not drawn),15*,/,/,-6,0,-6
Cc1cccc(-c2nc(Nc3ccc(N4CCOCC4)cc3)c3ccccc3n2)c1,-3,-3,-1,-10,/,/
O=C1CC(c2ccccc2F)c2cc3c(cc2N1)CCC3 (stereo not drawn),1,-1,-1,2,/,/
O=C(NC1CCCC1)c1ccc2c(c1)N(Cc1ccccc1)CCS2,8,1,1,-11,/,/
COc1ccc(-c2cnc3c(NC=O)cc(-c4ccc(C(=O)N5CCOCC5)cc4)cn23)cc1OC,17*,/,/,/,-1,2
Cc1[nH]c2ccccc2c1C(c1ccccn1)N1CCC(C(N)=O)CC1 (stereo not drawn),17*,1,-3,-6,0,-5
O=C(O)C1CC=CCC1C(=O)NCCc1csc(-c2ccccc2)n1 (stereo not drawn),16*,-3,-1,1,0,-3
COC(=O)CSc1[nH]c(=O)cc(C)c1C#N,17*,-2,-1,3,0,-3
Cc1cc(C)cc(NC(=O)C(C)N2C(=O)c3ccccc3C2=O)c1 (stereo not drawn),20*,-4,-2,-11,0,-2
COc1ccc(S(=O)(=O)Nc2cc3c(C(C)=O)c(C)oc3c3ccccc23)cc1,-3,-1,-3,-3,/,/
CC1CCCC(C)N1C(=O)CN1C(=O)c2ccccc2S1(=O)=O (stereo not drawn),1,/,/,6,/,/
